In general, inhibition refers to the percentage by which the read-out fell short of the control.

Test [1] deals with Activin receptor type-1-like (Homo sapiens) (UniProt P37023). In words: Inhibition of human recombinant ALK1 at 15 nM in presence of ATP by radiometric assay relative to control. The gist of the method: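 Panel of 327 recombinant human kinases, each assayed in vitro by radiometric activity assay in duplicate at a single inhibitor concentration per compound, chosen with reference to its ULK1 inhibition. Activity remaining was expressed as percent of vehicle control, and percent inhibition was calculated as 100 minus percent activity remaining.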

For test [2], the target named is Calcium/calmodulin-dependent protein kinase type 1D (Homo sapiens) (UniProt Q8IU85). In words: Inhibition of human recombinant CaMK1d at 15 nM related to control ULK1.
The target in test [3] is Tau-tubulin kinase 1 (Homo sapiens) (UniProt Q5TCY1). In words: Inhibition of human recombinant TTBK1 at 15 nM in presence of ATP by radiometric assay relative to control.
The target in test [4] is Tyrosine-protein kinase SYK (Homo sapiens) (UniProt P43405). In words: Inhibition of human recombinant SYK at 15 nM in presence of ATP by radiometric assay relative to control.
The target in test [5] is Cyclin-dependent kinase 18 (Homo sapiens) (UniProt Q07002). In words: Inhibition of human recombinant PCTAIRE3 at 15 nM in presence of ATP by radiometric assay relative to control.
Test [6] deals with T1, Mitogen-activated protein kinase kinase kinase 2 (Homo sapiens) (UniProt Q9Y2U5).
T1 sequence (whole entry): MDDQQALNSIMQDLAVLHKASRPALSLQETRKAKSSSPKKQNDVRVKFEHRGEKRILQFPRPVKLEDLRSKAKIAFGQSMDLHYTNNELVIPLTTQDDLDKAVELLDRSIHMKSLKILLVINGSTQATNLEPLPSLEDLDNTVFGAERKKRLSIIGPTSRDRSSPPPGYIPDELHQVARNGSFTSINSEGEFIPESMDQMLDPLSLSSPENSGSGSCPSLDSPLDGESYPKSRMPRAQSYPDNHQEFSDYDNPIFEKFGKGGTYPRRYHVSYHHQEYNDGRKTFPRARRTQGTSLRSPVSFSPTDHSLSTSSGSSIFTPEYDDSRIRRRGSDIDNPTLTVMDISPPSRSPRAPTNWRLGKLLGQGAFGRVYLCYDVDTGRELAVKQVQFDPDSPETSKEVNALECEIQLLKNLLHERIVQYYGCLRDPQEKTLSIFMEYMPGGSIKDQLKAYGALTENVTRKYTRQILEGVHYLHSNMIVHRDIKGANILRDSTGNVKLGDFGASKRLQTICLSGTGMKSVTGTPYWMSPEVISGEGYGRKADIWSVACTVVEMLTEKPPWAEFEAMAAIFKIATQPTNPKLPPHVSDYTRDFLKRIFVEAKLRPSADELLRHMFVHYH
In words: Inhibition of human recombinant MAP3K2 at 15 nM related to control ULK1.

For test [7], the target named is Cyclin-dependent kinase-like 1 (Homo sapiens) (UniProt Q00532). In words: Inhibition of human recombinant CDKL1 at 40 nM in presence of ATP by radiometric assay relative to control.
In test [8] the target is T2, Mitogen-activated protein kinase kinase kinase 3 (Homo sapiens) (UniProt Q99759).
T2 sequence (whole entry): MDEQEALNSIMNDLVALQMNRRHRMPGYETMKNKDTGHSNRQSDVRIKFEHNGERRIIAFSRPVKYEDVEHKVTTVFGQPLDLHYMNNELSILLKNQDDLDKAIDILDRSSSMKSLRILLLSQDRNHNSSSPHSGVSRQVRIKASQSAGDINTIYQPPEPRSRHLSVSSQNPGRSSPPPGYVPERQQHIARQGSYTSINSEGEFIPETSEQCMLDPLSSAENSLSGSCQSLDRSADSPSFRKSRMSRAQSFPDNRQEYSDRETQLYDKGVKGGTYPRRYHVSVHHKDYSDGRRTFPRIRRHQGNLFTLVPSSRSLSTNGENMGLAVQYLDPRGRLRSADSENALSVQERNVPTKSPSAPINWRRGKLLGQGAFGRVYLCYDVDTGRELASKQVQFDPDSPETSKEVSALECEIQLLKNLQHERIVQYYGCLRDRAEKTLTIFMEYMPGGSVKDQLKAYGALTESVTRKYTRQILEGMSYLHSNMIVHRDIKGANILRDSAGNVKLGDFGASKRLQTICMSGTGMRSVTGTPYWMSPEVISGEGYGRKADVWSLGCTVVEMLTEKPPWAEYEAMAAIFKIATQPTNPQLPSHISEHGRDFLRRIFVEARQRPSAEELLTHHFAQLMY
In words: Inhibition of human recombinant MAP3K3 at 40 nM in presence of ATP by radiometric assay relative to control.

In test [9] the target is Ribosomal protein S6 kinase alpha-6 (Homo sapiens) (UniProt Q9UK32). In words: Inhibition of human recombinant RSK4 at 40 nM in presence of ATP by radiometric assay relative to control.
For test [10], the target named is cAMP-dependent protein kinase catalytic subunit alpha (Homo sapiens) (UniProt P17612). In words: Inhibition of human recombinant PKACalpha at 40 nM related to control ULK1.
Test [11] deals with Serine/threonine-protein kinase MRCK alpha (Homo sapiens) (UniProt Q5VT25). In words: Inhibition of human recombinant MRCKa at 500 nM related to control ULK1.
For test [12], the target named is Eukaryotic translation initiation factor 2-alpha kinase 1 (Homo sapiens) (UniProt Q9BQI3). In words: Inhibition of human recombinant HRI at 500 nM related to control ULK1.
In test [13] the target is Serine/threonine-protein kinase VRK2 (Homo sapiens) (UniProt Q86Y07). In words: Inhibition of human recombinant VRK2 at 500 nM in presence of ATP by radiometric assay relative to control.
Sequence of Serine/threonine-protein kinase VRK2 (Homo sapiens) (Q86Y07 whole entry): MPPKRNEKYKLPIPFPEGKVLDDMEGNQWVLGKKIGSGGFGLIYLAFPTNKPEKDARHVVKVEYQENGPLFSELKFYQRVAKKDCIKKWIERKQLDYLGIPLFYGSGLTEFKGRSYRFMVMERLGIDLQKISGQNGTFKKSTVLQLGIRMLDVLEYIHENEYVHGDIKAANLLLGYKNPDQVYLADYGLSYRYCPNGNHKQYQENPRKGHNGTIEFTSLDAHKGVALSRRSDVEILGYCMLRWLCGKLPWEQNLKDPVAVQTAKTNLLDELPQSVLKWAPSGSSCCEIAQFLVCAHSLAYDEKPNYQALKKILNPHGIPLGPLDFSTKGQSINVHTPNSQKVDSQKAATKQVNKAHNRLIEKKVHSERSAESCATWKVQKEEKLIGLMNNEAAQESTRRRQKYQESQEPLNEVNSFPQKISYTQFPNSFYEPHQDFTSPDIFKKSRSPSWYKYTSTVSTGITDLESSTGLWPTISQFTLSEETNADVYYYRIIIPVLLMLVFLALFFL

Sequence of Tau-tubulin kinase 1 (Homo sapiens) (Q5TCY1 whole entry): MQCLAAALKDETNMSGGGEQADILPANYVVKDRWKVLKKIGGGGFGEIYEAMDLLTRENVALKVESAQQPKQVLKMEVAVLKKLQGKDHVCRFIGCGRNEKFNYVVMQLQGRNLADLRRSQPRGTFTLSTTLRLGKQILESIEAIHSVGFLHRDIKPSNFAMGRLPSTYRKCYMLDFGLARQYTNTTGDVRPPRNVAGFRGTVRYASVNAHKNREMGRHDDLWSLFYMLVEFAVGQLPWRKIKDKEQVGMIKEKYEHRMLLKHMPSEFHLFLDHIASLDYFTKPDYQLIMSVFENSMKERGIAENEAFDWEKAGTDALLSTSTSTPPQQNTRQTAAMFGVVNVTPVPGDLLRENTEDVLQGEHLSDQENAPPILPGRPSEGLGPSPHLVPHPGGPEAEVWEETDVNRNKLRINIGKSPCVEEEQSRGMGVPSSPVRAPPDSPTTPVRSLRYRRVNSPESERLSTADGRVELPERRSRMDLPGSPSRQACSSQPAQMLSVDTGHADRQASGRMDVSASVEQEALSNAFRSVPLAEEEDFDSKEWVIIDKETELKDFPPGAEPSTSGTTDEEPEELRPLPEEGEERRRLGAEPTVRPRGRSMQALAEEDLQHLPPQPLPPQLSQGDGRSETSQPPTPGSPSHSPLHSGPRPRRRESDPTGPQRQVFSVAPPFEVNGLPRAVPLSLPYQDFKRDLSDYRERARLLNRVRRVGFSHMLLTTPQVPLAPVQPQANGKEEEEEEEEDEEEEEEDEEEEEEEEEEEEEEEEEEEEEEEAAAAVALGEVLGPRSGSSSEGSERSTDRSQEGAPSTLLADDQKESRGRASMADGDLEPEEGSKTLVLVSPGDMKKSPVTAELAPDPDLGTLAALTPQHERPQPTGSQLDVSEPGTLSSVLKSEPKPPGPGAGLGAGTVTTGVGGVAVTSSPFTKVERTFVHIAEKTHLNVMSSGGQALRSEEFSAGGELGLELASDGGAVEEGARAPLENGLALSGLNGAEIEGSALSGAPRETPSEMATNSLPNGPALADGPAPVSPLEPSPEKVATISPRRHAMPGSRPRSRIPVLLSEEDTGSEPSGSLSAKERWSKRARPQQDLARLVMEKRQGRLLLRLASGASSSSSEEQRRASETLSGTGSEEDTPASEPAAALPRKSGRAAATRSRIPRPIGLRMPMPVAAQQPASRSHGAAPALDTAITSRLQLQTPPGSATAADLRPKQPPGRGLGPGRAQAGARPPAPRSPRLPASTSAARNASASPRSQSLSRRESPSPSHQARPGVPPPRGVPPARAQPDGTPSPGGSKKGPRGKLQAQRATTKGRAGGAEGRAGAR
Sequence of Cyclin-dependent kinase 18 (Homo sapiens) (Q07002 whole entry): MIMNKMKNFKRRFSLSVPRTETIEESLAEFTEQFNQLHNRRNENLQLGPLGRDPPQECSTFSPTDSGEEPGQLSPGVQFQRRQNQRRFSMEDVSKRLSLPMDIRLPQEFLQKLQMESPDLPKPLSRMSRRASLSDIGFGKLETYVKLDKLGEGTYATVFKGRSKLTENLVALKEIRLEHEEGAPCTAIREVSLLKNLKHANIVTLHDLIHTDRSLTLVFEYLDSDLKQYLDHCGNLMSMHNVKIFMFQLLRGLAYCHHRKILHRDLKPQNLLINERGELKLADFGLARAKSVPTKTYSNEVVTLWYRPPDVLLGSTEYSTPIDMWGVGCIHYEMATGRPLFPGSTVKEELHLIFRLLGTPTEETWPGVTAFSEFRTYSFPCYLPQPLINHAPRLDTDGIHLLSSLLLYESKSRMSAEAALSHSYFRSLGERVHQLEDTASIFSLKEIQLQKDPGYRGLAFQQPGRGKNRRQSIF
Sequence of Ribosomal protein S6 kinase alpha-6 (Homo sapiens) (Q9UK32 whole entry): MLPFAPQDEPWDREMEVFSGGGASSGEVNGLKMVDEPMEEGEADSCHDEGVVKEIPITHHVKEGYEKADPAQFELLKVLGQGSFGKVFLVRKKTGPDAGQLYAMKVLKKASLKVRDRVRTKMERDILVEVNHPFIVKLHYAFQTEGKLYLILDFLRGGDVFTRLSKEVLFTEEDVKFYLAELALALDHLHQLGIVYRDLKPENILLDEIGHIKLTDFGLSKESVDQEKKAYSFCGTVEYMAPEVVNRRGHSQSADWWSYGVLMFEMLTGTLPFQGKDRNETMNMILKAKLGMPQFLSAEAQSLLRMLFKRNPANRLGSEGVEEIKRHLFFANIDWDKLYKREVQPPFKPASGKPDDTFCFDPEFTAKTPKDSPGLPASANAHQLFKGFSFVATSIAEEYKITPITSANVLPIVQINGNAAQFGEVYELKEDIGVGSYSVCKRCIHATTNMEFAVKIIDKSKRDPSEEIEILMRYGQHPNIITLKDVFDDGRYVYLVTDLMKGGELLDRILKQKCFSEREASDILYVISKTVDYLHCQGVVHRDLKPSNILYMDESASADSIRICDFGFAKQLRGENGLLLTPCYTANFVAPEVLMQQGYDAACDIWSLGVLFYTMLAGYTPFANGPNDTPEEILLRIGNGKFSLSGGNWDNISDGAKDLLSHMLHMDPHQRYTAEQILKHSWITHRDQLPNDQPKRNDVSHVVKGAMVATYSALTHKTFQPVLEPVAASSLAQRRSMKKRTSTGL
Sequence of Activin receptor type-1-like (Homo sapiens) (P37023 whole entry): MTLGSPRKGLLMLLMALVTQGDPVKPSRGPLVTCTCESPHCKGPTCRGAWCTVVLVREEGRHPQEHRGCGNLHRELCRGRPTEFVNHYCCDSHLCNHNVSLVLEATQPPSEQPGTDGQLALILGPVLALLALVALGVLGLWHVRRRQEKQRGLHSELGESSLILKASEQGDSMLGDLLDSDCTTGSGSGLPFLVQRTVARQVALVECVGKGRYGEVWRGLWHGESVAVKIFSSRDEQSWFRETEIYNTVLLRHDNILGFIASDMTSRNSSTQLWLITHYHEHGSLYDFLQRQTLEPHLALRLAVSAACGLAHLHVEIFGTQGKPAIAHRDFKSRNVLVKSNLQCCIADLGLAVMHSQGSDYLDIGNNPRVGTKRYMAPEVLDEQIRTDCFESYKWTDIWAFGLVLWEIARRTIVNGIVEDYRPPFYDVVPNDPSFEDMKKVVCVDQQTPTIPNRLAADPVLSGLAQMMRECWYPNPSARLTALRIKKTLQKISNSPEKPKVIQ
Sequence of Cyclin-dependent kinase-like 1 (Homo sapiens) (Q00532 whole entry): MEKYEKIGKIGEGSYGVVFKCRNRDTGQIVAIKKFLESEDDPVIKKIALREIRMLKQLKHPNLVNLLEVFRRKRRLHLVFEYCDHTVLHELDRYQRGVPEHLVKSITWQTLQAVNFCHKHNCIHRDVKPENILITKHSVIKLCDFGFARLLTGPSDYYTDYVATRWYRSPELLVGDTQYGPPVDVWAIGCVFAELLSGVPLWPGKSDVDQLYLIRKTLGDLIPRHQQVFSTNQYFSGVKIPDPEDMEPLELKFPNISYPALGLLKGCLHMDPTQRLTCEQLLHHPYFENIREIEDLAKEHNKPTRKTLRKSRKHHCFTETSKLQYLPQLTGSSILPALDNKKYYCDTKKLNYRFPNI
Sequence of Calcium/calmodulin-dependent protein kinase type 1D (Homo sapiens) (Q8IU85 whole entry, looked up): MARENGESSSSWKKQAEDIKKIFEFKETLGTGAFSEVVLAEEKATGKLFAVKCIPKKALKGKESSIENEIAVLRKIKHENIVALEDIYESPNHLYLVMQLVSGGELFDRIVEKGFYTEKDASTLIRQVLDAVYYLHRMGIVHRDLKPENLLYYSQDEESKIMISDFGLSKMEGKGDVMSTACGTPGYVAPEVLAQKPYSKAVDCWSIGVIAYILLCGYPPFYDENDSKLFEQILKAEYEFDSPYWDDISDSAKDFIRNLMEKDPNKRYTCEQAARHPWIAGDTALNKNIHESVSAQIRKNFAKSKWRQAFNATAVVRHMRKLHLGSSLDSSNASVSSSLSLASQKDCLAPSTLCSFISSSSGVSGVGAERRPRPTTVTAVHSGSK
Sequence of Eukaryotic translation initiation factor 2-alpha kinase 1 (Homo sapiens) (Q9BQI3 whole entry): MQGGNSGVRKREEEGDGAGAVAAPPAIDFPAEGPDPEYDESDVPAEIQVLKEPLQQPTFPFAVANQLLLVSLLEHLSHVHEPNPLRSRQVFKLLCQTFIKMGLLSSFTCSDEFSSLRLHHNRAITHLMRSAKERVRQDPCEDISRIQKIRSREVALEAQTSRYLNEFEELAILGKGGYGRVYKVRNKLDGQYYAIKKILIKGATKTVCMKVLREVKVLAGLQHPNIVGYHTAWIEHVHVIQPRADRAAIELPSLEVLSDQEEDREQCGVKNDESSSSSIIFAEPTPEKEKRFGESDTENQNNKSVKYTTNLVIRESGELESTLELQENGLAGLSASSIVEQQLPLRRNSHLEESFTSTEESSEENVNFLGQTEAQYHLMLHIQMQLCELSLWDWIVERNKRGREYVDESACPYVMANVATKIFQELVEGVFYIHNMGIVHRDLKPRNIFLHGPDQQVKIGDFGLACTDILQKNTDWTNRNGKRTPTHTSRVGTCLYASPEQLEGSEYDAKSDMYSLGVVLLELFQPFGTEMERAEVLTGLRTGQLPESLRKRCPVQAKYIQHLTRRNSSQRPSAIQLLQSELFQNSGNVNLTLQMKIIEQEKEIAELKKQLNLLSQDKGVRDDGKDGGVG

`CC(C)[C@H](NC(=O)c1cc(-c2cnn3cc(-c4ccc(OCCN5CCCCC5)cc4)cnc23)cs1)C(F)(F)F`: the inhibition in test [1] was 7%; in test [3], 0%; in test [4], 0%; in [5] it was 67%. For the same compound, the fold change (FC) in test [2] was 0; in test [6], 0.03.
With `O=C(N[C@@H](C1CC1)C(F)(F)F)c1cc(-c2cnn3cc(-c4ccc(F)cc4)cnc23)cs1`, the inhibition in test [7] amounted to 15%; in test [8], 0%; in test [9], 0%. The fold change (FC) in test [10] was 0.
`CNC(=O)c1ccccc1Oc1nc(Nc2cc(OC)c(OC)c(OC)c2)ncc1Br`: the fold change (FC) amounted to 0.09 in test [11] and 0 in [12]. The inhibition in test [13] was determined as 23%.

These data come from ChEMBL document CHEMBL5653631, “A Potent and Selective ULK1 Inhibitor Suppresses Autophagy and Sensitizes Cancer Cells to Nutrient Stress” (iScience, 2018).
